Screening results (PubChem)
PAD4 FP inh: blocks human protein arginine deiminase 4; 330,000 tested, 0.41% active; inhibition, % at 6.36 µM; recombinant PAD4, RCA probe fluorescence polarization;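 active means percent inhibition above a cutoff equal to the mean of all tested compounds plus 3 SD, cut at about 15% in these data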;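 further: 0% = PAD4 with RCA probe and DMSO and 100% = probe without PAD4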
HTRA1 inh: blocks human HTRA1 serine peptidase. 340,000 tested, 0.5% active. inhibition, % at 5.96 µM. recombinant HTRA1, FP-rhodamine activity-based probe, fluorescence polarization. Q92743; in the data active means inhibition above about 36%;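 further: 0% = enzyme with DMSO and 100% = wells lacking enzyme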
Target sequence (Q92743 whole entry, looked up): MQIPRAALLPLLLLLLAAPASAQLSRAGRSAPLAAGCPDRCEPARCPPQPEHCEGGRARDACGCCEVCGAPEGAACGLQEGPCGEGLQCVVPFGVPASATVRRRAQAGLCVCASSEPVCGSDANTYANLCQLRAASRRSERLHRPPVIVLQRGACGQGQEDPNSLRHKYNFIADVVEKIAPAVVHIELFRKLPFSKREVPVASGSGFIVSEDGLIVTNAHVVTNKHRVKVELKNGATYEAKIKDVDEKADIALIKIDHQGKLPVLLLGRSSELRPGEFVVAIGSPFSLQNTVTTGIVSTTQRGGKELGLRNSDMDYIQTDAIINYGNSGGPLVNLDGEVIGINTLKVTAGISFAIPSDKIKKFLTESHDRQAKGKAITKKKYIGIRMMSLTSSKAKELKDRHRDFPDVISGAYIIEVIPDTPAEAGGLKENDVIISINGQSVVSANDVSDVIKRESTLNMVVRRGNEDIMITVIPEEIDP
TDP2 absorb: TDP2 (human) inhibition, absorbance primary screen. AID 720702. O95551. inhibition, % at 12.8 µM. 370,000 tested, 0.34% active. recombinant TDP2, T5PNP hydrolysis, p-nitrophenol absorbance 415 nm;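 active means inhibition above the mean of all tested compounds plus 3 SD, set per campaign, cut at about 25% in these data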;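 further: 0% = DMSO with enzyme and 100% = buffer with substrate but no TDP2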
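System – recombinant human TDP2 · Quantity – TDP2 enzyme at 120 nM final · Doses – single concentration, 12.8 µM nominal, with 1% DMSO · Incubation – 2 h at 37 °C · Measured by – epi absorbance of p-nitrophenol freed from T5PNP by hydrolysis · Read-out – % inhibition relative to enzyme-containing and enzyme-free wells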
ABHD4 inh: inhibits mouse alpha/beta hydrolase domain 4; Q8VD66; purified mABHD4, FP-Rh probe fluorescence polarization; inhibition, % at 8.92 µM; 370,000 tested, 0.54% active; AID 720543;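 active means inhibition exceeding the mean over every tested compound plus 3 SD, cut at about 30% in these data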;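 further: 0% = plate median of compound wells and 100% = S159A mutant with DMSO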
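Assay system: mABHD4 protein; medium: HEPES pH 7.0, NaCl, Pluronic buffer; dosing: 8.92 µM, single dose; schedule: 45 min + 60 min at 25 °C; signal: FP readout, ex 525 nm / em 598 nm; read-out: normalized percent inhibition of probe labeling; repeats: single replicate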
TCR-CD3 inh: inhibitors of human TCR-CD3 interaction. 360,000 tested, 0.37% active. TAMRA-labeled TCR probe fluorescence, biochemical. inhibition, % at 9.4 µM. AID 651800; in the data active means inhibition above about 19%;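 further: recombinant mutant TCR 2C K166C tagged with TAMRA read by polarization; 0% = receptor in buffer alone and 100% = receptor with positive control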
SIAE inh: human SIAE inhibition, primary screen; Q9HAT2; SIAE FP-Rh probe binding, fluorescence polarization; inhibition, % at 9.66 µM; 370,000 tested, 0.69% active; AID 1053197;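 active means inhibition above a cutoff: mean of compounds within the control limits plus 3 SD of those, cut at about 17% in these data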;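 further: 0% = plate median of compound wells and 100% = probe without SIAE protein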
SIAE inh conf: human SIAE inhibition, confirmation | shares compounds with SIAE inh | SIAE FP-Rh activity-based probe, fluorescence polarization | inhibition, % at 9.66 µM | 2,300 tested, 13% active | AID 1117263;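 active means mean inhibition of the replicates above the hit cutoff set in the primary screen, cut at about 17% in these data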;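 further: 0% = SIAE with DMSO and probe and 100% = probe without SIAE; inhibitors lower polarization as more probe stays unbound to SIAE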
* hit, by the source's call; / = no result shown. Rows were chosen to be rich in hits. Some 2% of all compounds tested hit in one or more screens of this group.

SMILES	PAD4 FP inh	HTRA1 inh	TDP2 absorb	ABHD4 inh	TCR-CD3 inh	SIAE inh	SIAE inh conf
O=S(=O)(/N=C(/Nc1cccc2ccccc12)c1ccccc1)c1ccc(F)cc1	-1.1	-11.6	0.6	-5.3	10.6	5.5	/
CC(C)OC(=O)CSc1nnc(-c2ccccn2)n1C	-4.0	4.1	7.2	1.6	5.0	17.8*	5.4
COc1cc([N+](=O)[O-])cc(/C=N\NC(=O)C2COc3ccccc3O2)c1O (centres undefined)	-3.4	18.2	-10.2	17.0	6.2	3.8	/
COc1cccc(CN2C(=O)c3ccccc3S2(=O)=O)c1	1.7	-2.6	-9.9	-7.0	-5.0	17.4*	-0.7
CC(C)C[C@@H]1NC(=O)[C@H]2C[C@]3(c4ccccc4)c4ccccc4N[C@H]3N2C1=O	/	/	3.8	-4.5	/	3.2	/
O=C(CCCN1C(=O)c2ccccc2C1=O)NCCc1ccc(OC(F)F)cc1	-4.4	0.3	-4.5	-3.6	-4.8	-7.7	/
CCOc1ccc(CCNC(=O)c2c(C)nn(-c3ccccc3)c2Cl)cc1OCC	3.5	2.0	7.2	-5.4	4.3	-2.3	/
C#CCONC(=O)c1cc(OCC(F)(F)F)ccc1OCC(F)(F)F	0.2	-0.6	2.4	5.2	0.3	17.9*	0.5
C=CCNC(=S)N/N=C/c1ccc(-c2ccc(OC)cc2)o1	5.2	-8.3	-7.7	14.3	3.5	18.9*	1.8
Cc1ccc(-n2ccnc(SCC(=O)NC3CCCC3)c2=O)cc1Cl	-2.3	1.2	19.6	9.2	0.1	17.4*	-9.1
O=[N+]([O-])c1ccc(COc2cccc(CNc3ccc(F)cc3)c2)cc1	-2.8	-6.8	-3.0	-10.5	-1.4	-0.5	/
CC1(c2nc3ccccc3[nH]2)CCC(=O)N1Cc1ccc(F)cc1 (centres undefined)	/	/	4.2	1.4	-2.1	0.0	/
Cc1ccc(C)c(N(C)C(=O)c2ccc3c(=O)n4c(nc3c2)CCCCC4)c1	-1.6	-3.6	13.8	2.1	8.9	-3.7	/
Cc1nc2cc(C(=O)N3CCN(C)CC3)ccc2n1C	/	-2.8	0.3	-13.4	-13.7	-3.6	/
CCCCCCCCC(=O)N/N=C/c1ccccn1	9.7	-0.6	-11.0	-0.2	5.0	-2.2	/
COc1ccc(S(=O)(=O)N2CCCC2)cc1C(=O)O	2.9	8.1	6.9	0.0	2.1	18.2*	0.0
O=[N+]([O-])c1cccc(OCCCN2CCC(C(O)(c3ccccc3)c3ccccc3)CC2)c1	/	/	0.7	0.0	/	-7.6	/
CC(C)Nc1nc(NCCOc2ccccc2Cl)c2sc(-c3ccccc3)cc2n1	/	/	-1.3	25.7	1.7	19.3*	19.8*
COc1ccc(N2C(=O)C(=O)/C(=C(/O)c3ccc(C)cc3)C2c2cccnc2)cc1 (centres undefined)	-0.5	2.3	-1.9	6.9	1.4	21.2*	3.5
O=C(COC(=O)c1ccccc1SCC(=O)N1CCCC1)Nc1ccc(OC(F)F)cc1	8.0	2.1	-15.4	-7.3	2.5	19.8*	1.3
CCN(CC)CCn1c2c(c(SCC(=O)Nc3ccccc3Cl)nc1=O)CCCC2	-1.1	3.8	-4.3	1.1	5.9	-0.1	/
COC(=O)[C@]1(C#N)CC(=O)N(Cc2ccc(Cl)cc2)[C@@H]1c1ccccc1	/	/	-4.3	0.4	/	1.4	/
COc1ccc(/C=C/C(=O)NC(=S)NNC(=O)c2cccnc2)cc1	0.6	1.7	-9.2	11.4	16.8	20.9*	0.7
CC(=O)Nc1ccc(N/C=C/C(=O)c2ccc(Cl)cc2)cc1	2.7	10.6	-8.0	3.2	5.9	19.3*	2.6
Cc1ccn2c(NC3CCCC3)c(-c3ccncc3)nc2c1	5.0	3.3	-15.2	-4.4	1.8	17.8*	-0.6
SMILES	PAD4 FP inh	HTRA1 inh	TDP2 absorb	ABHD4 inh	TCR-CD3 inh	SIAE inh	SIAE inh conf
CCOC(=O)c1sc(Nc2nc3ccc(OC)cc3s2)cc1C	2.5	1.0	5.2	12.2	1.1	34.5*	-8.8
COc1cc(CNc2ncnc3c2ncn3[C@H]2CN(Cc3ccc(Cl)cc3)C[C@@H](CO)O2)cc(OC)c1OC	/	/	1.8	-2.5	-5.3	19.1*	-3.8
Cc1[nH]c2ccccc2c1/C=N/Nc1nc(N2CCCCC2)nc(N2CCCCC2)n1	-3.7	2.8	8.3	20.8	1.0	17.9*	6.5
O=C(N/N=C/c1cn(Cc2ccccc2)c2ccccc12)c1cc(O)cc(O)c1	/	6.7	0.9	6.5	12.0	19.8*	-7.1
Cc1ccc(-n2c(SCC(=O)Nc3cccc4ccccc34)nnc2-c2cnccn2)cc1	/	/	-2.9	0.9	/	10.2	/
CCOc1ccc(CNc2ccc3c(c2)ncn3C(C)(C)C)cc1	-4.1	4.4	8.9	-0.2	8.6	21.7*	-2.3
CC[C@@H](CCCCCC#N)CCC(=O)N(c1ccccc1)c1ccccc1	/	/	-2.1	-14.3	/	9.2	/
Cc1csc(Nc2ccc(Cl)cc2)n1	-4.0	-1.5	8.6	-1.9	2.6	19.0*	0.7
CCOn1c(=O)c(-c2cccs2)[n+]([O-])c2ccccc21	-12.7	27.1	-1.5	5.6	7.4	-2.7	/
Brc1ccccc1/C=N/Nc1ccc2ccccc2n1	0.2	-16.9	4.9	15.3	-2.7	4.5	/
Nc1ncnc2c1ncn2[C@@H]1O[C@H](C(=O)N2CCC(F)(F)CC2)[C@@H](O)[C@H]1O	/	/	-1.7	-1.5	4.7	52.0*	56.8*
COc1ccc(NC(=O)CSc2nncn2C)cc1OC	0.8	3.3	-3.7	-6.1	5.9	32.6*	-0.1
CN1CCN(C(=O)c2cccc(-c3cc(O)c4ncccc4c3)c2)CC1	-1.1	25.1	-8.5	7.6	0.3	5.3	/
Cc1c(CCC(=O)NCCCn2ccnc2)c(=O)oc2cc3occ(C(C)(C)C)c3cc12	1.3	1.1	1.3	11.9	-4.8	18.2*	0.7
O=C1[C@@H](C2CC2)[C@@H]2c3ccccc3C=NN2[C@@H]2c3ccccc3C=NN12	/	/	-8.0	-2.0	/	23.1*	-2.8
COc1cccc(/C=N/NC(=S)Nc2cccc(S(=O)(=O)N(C)C)c2)c1	-9.4	-20.1	2.7	1.2	-2.1	-0.6	/
CCNC(=S)NNC(=O)CSc1nnc(-c2ccccc2)n1-c1ccc(Cl)cc1	/	/	2.7	2.5	/	10.1	/
CC(NC(=O)c1ccccc1)C(=O)N/N=C/c1ccco1 (centres undefined)	-6.4	1.2	0.5	-3.0	-4.6	17.8*	-1.2
